Key:
[1] = biological target: T1, C-X-C chemokine receptor type 2 (Homo sapiens, UniProt P25025); assay: Displacement of europium labeled-human IL8 from human cloned CXCR2 expressed in Sf9 membrane with Galphai3-beta-1-gamma-2 by DELFIA binding assay
T1 sequence (P25025 whole entry): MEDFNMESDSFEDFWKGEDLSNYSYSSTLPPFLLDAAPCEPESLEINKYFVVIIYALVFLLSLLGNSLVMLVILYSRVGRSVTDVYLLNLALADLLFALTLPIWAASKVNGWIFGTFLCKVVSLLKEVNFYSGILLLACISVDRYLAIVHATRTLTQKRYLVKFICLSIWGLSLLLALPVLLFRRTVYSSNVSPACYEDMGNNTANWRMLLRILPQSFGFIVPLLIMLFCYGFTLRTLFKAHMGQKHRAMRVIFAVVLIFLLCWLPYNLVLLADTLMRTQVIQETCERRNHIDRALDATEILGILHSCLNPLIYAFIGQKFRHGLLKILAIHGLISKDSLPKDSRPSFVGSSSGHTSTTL
How it was run: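 Lysates (40 µg/mL) incubated in triplicate with 2 nM Eu-IL-8 and compound, 90 min at room temperature. Filtered and washed, enhancement solution added, time-resolved fluorescence read at 340/612 nm with 400 µs delay. Background defined with 200 nM unlabeled human IL-8. IC50 by four-parameter logistic fit.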

[2] = biological target: T1, C-X-C chemokine receptor type 2; assay: Antagonist activity at human cloned CXCR2 by calcium flux FLIPR assay; assay type: functional
How it was run: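 Chem-1 cells carrying cloned human CXCR2 coupled to Gi/o, seeded at 5 × 10⁵ cells/mL and left to adhere overnight in DMEM without G-418. Loaded with half-strength Calcium 3 dye in HBSS/20 mM Hepes pH 7.4/2.5 mM probenecid, with compound in triplicate, 30 min at 37 °C then 30 min at room temperature. Stimulated with human IL-8 (4 nM solution added). Fluorescence 485/525 read every 2 s. IC50 from a four-parameter logistic fit.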

Cytochrome P450 1A2 = biological target: T2, Cytochrome P450 1A2 (Homo sapiens, UniProt P05177); assay: Inhibition of CYP1A2; assay type: ADME
T2 sequence (P05177 whole entry): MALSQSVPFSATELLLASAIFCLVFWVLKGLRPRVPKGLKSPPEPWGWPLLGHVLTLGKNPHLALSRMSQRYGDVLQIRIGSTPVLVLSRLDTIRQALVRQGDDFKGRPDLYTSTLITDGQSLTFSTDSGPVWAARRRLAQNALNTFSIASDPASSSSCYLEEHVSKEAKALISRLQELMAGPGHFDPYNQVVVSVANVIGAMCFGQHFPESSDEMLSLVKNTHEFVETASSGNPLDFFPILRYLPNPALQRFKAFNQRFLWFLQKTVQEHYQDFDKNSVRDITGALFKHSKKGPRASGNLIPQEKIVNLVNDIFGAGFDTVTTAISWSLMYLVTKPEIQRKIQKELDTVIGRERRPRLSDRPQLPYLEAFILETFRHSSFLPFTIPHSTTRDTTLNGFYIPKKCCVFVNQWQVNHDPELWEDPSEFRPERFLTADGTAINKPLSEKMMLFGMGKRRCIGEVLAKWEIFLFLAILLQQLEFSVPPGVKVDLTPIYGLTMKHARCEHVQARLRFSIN

Cytochrome P450 2C9 = Cytochrome P450 2C9 (Homo sapiens, UniProt P11712); assay: Inhibition of CYP2C9; assay type: ADME
Sequence of Cytochrome P450 2C9 (P11712 whole entry): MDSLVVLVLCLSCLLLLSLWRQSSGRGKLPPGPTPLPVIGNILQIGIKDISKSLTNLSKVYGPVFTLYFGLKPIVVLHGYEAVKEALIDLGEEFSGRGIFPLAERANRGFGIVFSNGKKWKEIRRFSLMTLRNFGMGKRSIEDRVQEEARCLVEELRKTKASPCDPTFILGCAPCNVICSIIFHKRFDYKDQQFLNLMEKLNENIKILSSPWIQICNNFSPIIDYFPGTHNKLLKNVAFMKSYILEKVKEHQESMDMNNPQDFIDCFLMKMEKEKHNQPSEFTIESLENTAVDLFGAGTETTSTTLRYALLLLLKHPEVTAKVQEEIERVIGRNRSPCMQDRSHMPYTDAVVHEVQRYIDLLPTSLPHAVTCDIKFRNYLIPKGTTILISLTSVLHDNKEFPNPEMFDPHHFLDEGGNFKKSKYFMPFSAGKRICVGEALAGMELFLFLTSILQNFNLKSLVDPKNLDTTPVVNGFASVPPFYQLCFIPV

Cytochrome P450 3A4 = Cytochrome P450 3A4 (Homo sapiens, UniProt P08684); assay: Inhibition of CYP3A4; assay type: ADME
Sequence of Cytochrome P450 3A4 (P08684 whole entry): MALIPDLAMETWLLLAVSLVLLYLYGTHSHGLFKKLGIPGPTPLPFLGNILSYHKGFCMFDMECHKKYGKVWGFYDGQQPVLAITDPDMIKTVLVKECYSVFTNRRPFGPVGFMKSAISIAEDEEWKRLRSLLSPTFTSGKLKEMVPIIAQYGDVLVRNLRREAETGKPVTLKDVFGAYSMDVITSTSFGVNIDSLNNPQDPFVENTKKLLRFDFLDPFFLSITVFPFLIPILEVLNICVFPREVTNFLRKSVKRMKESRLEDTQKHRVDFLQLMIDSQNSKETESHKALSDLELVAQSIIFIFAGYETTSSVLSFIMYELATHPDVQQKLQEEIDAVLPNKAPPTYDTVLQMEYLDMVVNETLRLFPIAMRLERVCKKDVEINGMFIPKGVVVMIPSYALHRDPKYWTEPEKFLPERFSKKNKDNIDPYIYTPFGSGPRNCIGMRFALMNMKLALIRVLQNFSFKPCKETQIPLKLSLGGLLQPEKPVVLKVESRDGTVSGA

Cytochrome P450 2C19 = Cytochrome P450 2C19 (Homo sapiens, UniProt P33261); assay: Inhibition of CYP2C19; assay type: ADME
Sequence of Cytochrome P450 2C19 (P33261 whole entry): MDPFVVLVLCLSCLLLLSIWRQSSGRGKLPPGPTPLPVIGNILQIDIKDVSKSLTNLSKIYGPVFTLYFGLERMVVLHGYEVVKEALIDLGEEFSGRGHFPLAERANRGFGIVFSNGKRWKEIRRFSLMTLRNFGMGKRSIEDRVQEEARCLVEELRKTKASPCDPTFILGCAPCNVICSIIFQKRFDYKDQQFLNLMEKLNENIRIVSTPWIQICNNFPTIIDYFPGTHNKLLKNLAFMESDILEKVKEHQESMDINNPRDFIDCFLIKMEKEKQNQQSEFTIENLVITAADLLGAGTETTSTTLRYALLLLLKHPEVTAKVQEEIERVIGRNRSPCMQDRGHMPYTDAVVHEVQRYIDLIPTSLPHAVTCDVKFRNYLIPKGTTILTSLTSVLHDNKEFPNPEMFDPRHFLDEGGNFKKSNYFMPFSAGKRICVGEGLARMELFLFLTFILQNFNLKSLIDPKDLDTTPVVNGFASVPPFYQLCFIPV

Cytochrome P450 2D6 = Cytochrome P450 2D6 (Homo sapiens, UniProt P10635); assay: Inhibition of CYP2D6; assay type: ADME
Sequence of Cytochrome P450 2D6 (P10635 whole entry): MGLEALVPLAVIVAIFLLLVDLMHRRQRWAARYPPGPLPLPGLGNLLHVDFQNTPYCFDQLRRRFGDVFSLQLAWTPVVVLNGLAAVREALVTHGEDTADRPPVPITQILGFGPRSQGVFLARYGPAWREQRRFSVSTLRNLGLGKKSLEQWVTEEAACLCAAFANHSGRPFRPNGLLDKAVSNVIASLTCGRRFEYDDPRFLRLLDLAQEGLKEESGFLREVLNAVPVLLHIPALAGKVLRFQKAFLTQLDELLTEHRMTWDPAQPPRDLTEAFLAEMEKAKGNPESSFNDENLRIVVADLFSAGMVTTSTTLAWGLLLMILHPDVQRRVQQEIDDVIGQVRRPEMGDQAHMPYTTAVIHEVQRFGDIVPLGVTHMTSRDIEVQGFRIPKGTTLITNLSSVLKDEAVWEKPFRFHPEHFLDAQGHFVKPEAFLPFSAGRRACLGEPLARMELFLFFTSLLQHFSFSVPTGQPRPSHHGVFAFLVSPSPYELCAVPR

[3] = Stability in rat liver microsomes after 10 mins; assay type: ADME, Microsome; details: read-out: Stability
[4] = Stability in human liver microsomes after 10 mins; assay type: ADME, Microsome; details: read-out: Stability
[5] = Plasma protein binding in rat; assay type: ADME, cell-free; details: read-out: PPB
[6] = Half life in iv dosed rat; assay type: ADME, organism-based; details: in vivo
[7] = Clearance in iv dosed rat; assay type: ADME, organism-based; details: in vivo
[8] = Oral bioavailability in rat; assay type: ADME, organism-based; details: in vivo
Rattus norvegicus [9] = assay: Reduction of hyperoxia-induced neutrophil accumulation in newborn rat at 10 mg/kg, ip after 7 days; assay type: functional; set-up: scale not given: the % may be the effect or the level left; details: route intraperitoneal
Rattus norvegicus [10] = assay: Reduction of hyperoxia-induced neutrophil accumulation in newborn rat at 10 mg/kg, ip after 7 days; set-up: scale not given: the % may be the effect or the level left; details: route intraperitoneal

In the case of `N#Cc1ccc2[nH]c(-c3ccc(F)cc3)c(CCCC(=O)NS(=O)(=O)N3CCOCC3)c2c1`, the IC50 [1] is reported as 150 nM.

`N#Cc1ccc2[nH]c(-c3ccc(F)cc3)c(CCNC(=O)NS(=O)(=O)c3ccc(F)cc3)c2c1` gave an IC50 [1] of 520 nM.

With `N#Cc1ccc2[nH]c(-c3ccc(F)cc3)c(CCCC(=O)NS(=O)(=O)Nc3ccccc3)c2c1` the IC50 [1] was 880 nM.

For `CS(=O)(=O)NC(=O)CCCc1c(-c2ccc(F)cc2)[nH]c2ccc(Br)cc12`, the IC50 [1] was 170 nM.

With `CNS(=O)(=O)NC(=O)CCCc1c(-c2ccc(F)cc2)[nH]c2ccc(C#N)cc12` the IC50 [1] was 120 nM and the IC50 [2] was 14 nM.

Molecule `CCN(CC)S(=O)(=O)NC(=O)CCCc1c(-c2ccc(F)cc2)[nH]c2ccc(C#N)cc12` has an IC50 [1] of 1100 nM.

For `CCCS(=O)(=O)NC(=O)CCCc1c(-c2ccc(F)cc2)[nH]c2ccc(C#N)cc12`, the IC50 [1] was 1300 nM.

`CN(C)S(=O)(=O)NC(=O)CCCc1c(-c2ccc(F)cc2)[nH]c2ccc(C#N)cc12` showed an IC50 (Cytochrome P450 1A2) greater than 5000 nM, an IC50 [1] of 50 nM and an IC50 [2] of 5 nM. It also gave an IC50 (Cytochrome P450 2C9) of 1320 nM, an IC50 (Cytochrome P450 3A4) greater than 5000 nM and an IC50 (Cytochrome P450 2C19) greater than 5000 nM. The IC50 (Cytochrome P450 2D6) was greater than 5000 nM, the remaining at 10 min [3] was 100% and the remaining at 10 min [4] was 76.8%. The fraction unbound [5] was less than 0.01, the half-life [6] was 2.7 h and the clearance [7] was 3.8 mL/min/kg. It also gave a bioavailability [8] of 107%, an Activity (Rattus norvegicus [9]) of 50% and an Activity (Rattus norvegicus [10]) of 50%.

In the case of `Cc1cc2[nH]c(-c3ccc(F)cc3)c(CCCC(=O)NS(C)(=O)=O)c2cc1C#N`, the IC50 [1] is reported as 19 nM.

Work on `CC(C)S(=O)(=O)NC(=O)CCCc1c(-c2ccc(F)cc2)[nH]c2ccc(C#N)cc12` yielded an IC50 [1] of 220 nM.

`COc1cc2[nH]c(-c3ccc(F)cc3)c(CCCC(=O)NS(C)(=O)=O)c2cc1C#N` gave an IC50 [1] of 160 nM.

In the case of `N#Cc1ccc2[nH]c(-c3ccc(F)cc3)c(CCCC(=O)NS(N)(=O)=O)c2c1`, the IC50 [1] is reported as 66 nM.

Work on `Cc1cc2[nH]c(-c3ccc(F)cc3)c(CCCC(=O)NS(=O)(=O)N(C)C)c2cc1C#N` yielded an IC50 [1] of 24 nM.

In the case of `N#Cc1ccc2[nH]c(-c3ccc(F)cc3)c(CCCC(=O)NS(=O)(=O)C(F)(F)F)c2c1`, the IC50 [1] is reported as 87 nM and the IC50 [2] is reported as 70 nM.

`N#Cc1ccc2[nH]c(-c3ccc(F)cc3)c(CCCC(=O)NS(=O)(=O)c3ccccc3)c2c1` gave an IC50 [1] of 260 nM.

In the case of `CCCCNS(=O)(=O)NC(=O)CCCc1c(-c2ccc(F)cc2)[nH]c2ccc(C#N)cc12`, the IC50 [1] is reported as 1100 nM.

In the case of `N#Cc1ccc2[nH]c(-c3ccc(F)cc3)c(CCNC(=O)NS(=O)(=O)c3ccccc3Cl)c2c1`, the IC50 [1] is reported as 400 nM.

`N#Cc1ccc2[nH]c(-c3ccc(F)cc3)c(CCNC(=O)NS(=O)(=O)c3ccccc3)c2c1` showed an IC50 [1] of 140 nM.

For `CCS(=O)(=O)NC(=O)CCCc1c(-c2ccc(F)cc2)[nH]c2ccc(C#N)cc12`, the IC50 [1] was 64 nM.

Molecule `CN(C(=O)CCCc1c(-c2ccc(F)cc2)[nH]c2ccc(C#N)cc12)S(C)(=O)=O` has an IC50 [1] greater than 2000 nM.

Molecule `CS(=O)(=O)NC(=O)NCCc1c(-c2ccc(F)cc2)[nH]c2ccc(Br)cc12` has an IC50 [1] of 250 nM and an IC50 [2] of 90 nM.

`O=C(NCCc1c(-c2ccc(F)cc2)[nH]c2ccc(Br)cc12)NS(=O)(=O)c1ccccc1` gave an IC50 [1] of 120 nM and an IC50 [2] of 4 nM.

`CS(=O)(=O)NC(=O)CCCc1c(-c2ccc(F)cc2)[nH]c2ccc(C#N)cc12` showed an IC50 [1] of 72 nM and an IC50 [2] of 32 nM.

Molecule `COc1cc2[nH]c(-c3ccc(F)cc3)c(CCCC(=O)NS(=O)(=O)N(C)C)c2cc1C#N` has an IC50 [1] of 57 nM.

In the case of `CS(=O)(=O)NC(=O)NCCc1c(-c2ccc(F)cc2)[nH]c2ccc(C#N)cc12`, the IC50 [1] is reported as 640 nM.

With `N#Cc1ccc2[nH]c(-c3ccc(F)cc3)c(CCCC(=O)NS(=O)(=O)Cc3ccccc3)c2c1` the IC50 [1] was 1400 nM.

With `COCCNS(=O)(=O)NC(=O)CCCc1c(-c2ccc(F)cc2)[nH]c2ccc(C#N)cc12` the IC50 [1] was 260 nM.
